Screens deposited in PubChem BioAssay by several laboratories.
An excerpt weighted towards active compounds, which were near 3% of everything screened.
proKLK7 act: activators of human kallikrein-7 zymogen; 370,000 compounds, 0.9% hits; purified proKLK7, EDANS-DABCYL substrate fluorescence; 100% is mature enzyme control, 0% vehicle; AID 652039; P49862; activation, % at 7 µM;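 active = activation above the mean of all tested compounds plus 3 SD, computed per campaign excluding outliers beyond control limits, cut at about 13% in these data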
Tn7 DDE FP: DD(E)-Tn7 binding inhibition, primary FP screen; inhibition, % at 8.3 µM; 370,000 compounds, 0.13% hits; FP displacement of FITC-Tn7 peptide from fibrin DD(E); 0% = median of compound wells per plate; AID 720508; P02675;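 active = inhibition above the mean of compounds falling within the control limits plus 3 SD of them, cut at about 14% in these data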;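 also: 0% = plate median of compound wells and 100% = 10 µM Aha-Tn7 peptide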
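Also added: labelled Tn7 tracer, 0.1 µM; Assay system: human fibrin DD(E) protein; Amount: 2 µM fibrin DD(E); Schedule: 10 min compound pre-incubation, 3 h probe incubation at room temperature; Repeats: one replicate per compound; Read-out basis: percent inhibition; Measured by: fluorescence polarization of the labelled Tn7 tracer.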
PLC-gamma1 inh: blocks human PLC-gamma1 enzyme activity | purified PLC-gamma1, fluorogenic substrate, fluorescence | P19174 | 370,000 compounds, 0.84% hits | AID 720700 | inhibition, % at 12.2 µM; in the data active = inhibition above about 9.5%
DDE Tn6 FP inh: inhibitors of Tn6 peptide binding to human fibrin DD(E); Fibrin DD(E) TRITC-Tn6 fluorescence polarization displacement; P02675; AID 720509; inhibition, % at 8.3 µM; 370,000 compounds, 0.21% hits;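 active = inhibition above a per-campaign cutoff: mean of compounds within control limits plus 3 SD, cut at about 15% in these data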;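 also: 0% = median of all compound wells on the plate and 100% = blocking peptide control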
PLC-beta3 inh: PLC-beta3 (human) inhibition, primary screen; Purified PLC-beta3, fluorogenic substrate, fluorescence; inhibition, % at 12.2 µM; 370,000 compounds, 0.18% hits; in the data active = inhibition above about 11%;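 also: 0% = median of compound wells on plate and 100% = full blocker control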
CendR NRP1 mod: alters CendR peptide binding to human NRP-1 | FAM-RPARPAR peptide binding to NRP-1, fluorescence polarization | inhibition, % at 25 µM | 360,000 compounds, 0.85% hits | AID 602438;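 active = inhibition or corrected inhibition above about 18%, plus a signal ratio from 0.5 to 1.5, limit read from the data, passing the limit was not always enough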
Target sequence (O14786 whole entry, looked up): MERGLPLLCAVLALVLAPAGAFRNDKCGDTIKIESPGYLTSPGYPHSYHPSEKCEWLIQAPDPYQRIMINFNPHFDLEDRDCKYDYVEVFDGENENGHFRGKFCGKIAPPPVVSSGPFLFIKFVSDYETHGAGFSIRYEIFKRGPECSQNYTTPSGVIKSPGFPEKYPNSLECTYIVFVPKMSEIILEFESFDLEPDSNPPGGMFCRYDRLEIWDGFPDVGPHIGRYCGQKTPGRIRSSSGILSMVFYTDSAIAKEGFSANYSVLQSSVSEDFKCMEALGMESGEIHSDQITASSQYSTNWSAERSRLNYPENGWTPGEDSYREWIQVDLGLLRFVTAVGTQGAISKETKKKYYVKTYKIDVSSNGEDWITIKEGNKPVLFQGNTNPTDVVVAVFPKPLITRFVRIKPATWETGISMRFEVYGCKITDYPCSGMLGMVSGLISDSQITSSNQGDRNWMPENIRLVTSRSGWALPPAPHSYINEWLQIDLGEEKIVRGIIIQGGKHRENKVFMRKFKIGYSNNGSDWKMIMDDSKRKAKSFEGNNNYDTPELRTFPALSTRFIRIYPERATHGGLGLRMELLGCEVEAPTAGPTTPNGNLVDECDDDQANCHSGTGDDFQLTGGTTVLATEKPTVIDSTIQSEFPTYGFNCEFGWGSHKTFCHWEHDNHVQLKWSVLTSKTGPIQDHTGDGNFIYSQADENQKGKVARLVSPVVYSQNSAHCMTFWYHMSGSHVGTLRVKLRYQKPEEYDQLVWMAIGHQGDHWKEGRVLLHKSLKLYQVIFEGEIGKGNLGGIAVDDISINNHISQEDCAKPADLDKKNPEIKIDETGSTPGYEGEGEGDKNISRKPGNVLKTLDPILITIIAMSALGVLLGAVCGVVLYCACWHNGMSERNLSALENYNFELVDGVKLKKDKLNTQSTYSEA
Tn7 DDE conf: confirmation of inhibitors of Tn7 binding to human fibrin DD(E); 460 compounds, 5% hits; inhibition, % at 8.3 µM; shares compounds with Tn7 DDE FP; FP displacement of TRITC-Tn7 peptide from DD(E); 0% set at plate's compound-well median;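 active = inhibition above the campaign cutoff, the mean of compounds within control limits plus 3 SD, cut at about 14% in these data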;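 also: 100% = median FP of high control wells holding Aha-Tn7 inhibitor peptide; displacers lower polarization since freed probe rises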
Tn7 DDE ctr: counter-screen hit for Tn7 peptide-fibrin DD(E) binding disruption | AID 720633 | TRITC-Tn7 probe displacement, fluorescence polarization | shares compounds with Tn7 DDE FP | 460 compounds, 3% hits | inhibition, % at 8.3 µM;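 active = inhibition above the cutoff, the mean of compounds lying between the control bounds plus 3 SD of those compounds, cut at about 17% in these data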;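 also: 0% = median of compound sample wells and 100% = excess unlabeled Aha-Tn7 peptide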
* hit, by the source's call.

CCCN1C(=O)c2cccc3c(N4CCCCC4)ccc(c23)C1=O was read as proKLK7 act -1.6, Tn7 DDE FP 16.3*, PLC-gamma1 inh -180.9, DDE Tn6 FP inh 3.9, PLC-beta3 inh -217.3, CendR NRP1 mod 133.5, Tn7 DDE conf 5.2 and Tn7 DDE ctr 3.0.
`C[C@H](NC(=O)OCc1ccccc1)P(=O)(O)O` gave proKLK7 act 0.2, Tn7 DDE FP -3.0, PLC-gamma1 inh 2.6, DDE Tn6 FP inh 12.9 and PLC-beta3 inh 3.7.
`COC(=O)C1CSC(C(=O)OC)N1C(=O)Nc1ccc(Cl)c(Cl)c1` (configuration not stated) gave proKLK7 act 0.1, Tn7 DDE FP 15.0*, PLC-gamma1 inh -2.9, DDE Tn6 FP inh 3.5, PLC-beta3 inh -2.4, CendR NRP1 mod -10.7, Tn7 DDE conf 1.2 and Tn7 DDE ctr -1.8.
For CCOc1ccc(-n2c(SCC(=O)Nc3cccc4ccccc34)nnc2-c2cccs2)cc1 the results were proKLK7 act -0.6, Tn7 DDE FP -1.1, PLC-gamma1 inh 4.4, DDE Tn6 FP inh -2.8 and PLC-beta3 inh -12.8.
`COc1ccccc1-c1c(C(F)(F)F)oc2c(CN(C)C)c(O)ccc2c1=O` gave proKLK7 act 6.7, Tn7 DDE FP -2.4, PLC-gamma1 inh -236.1, DDE Tn6 FP inh 2.8, PLC-beta3 inh -273.4 and CendR NRP1 mod -1.2.
For COC(=O)[C@]12C[C@H](CC(=O)N3CCSCC3)C(=O)N(Cc3cccc4ccccc34)C1=C[C@H](C1CCCC1)O[C@@H]2C the results were proKLK7 act 1.0, Tn7 DDE FP -14.1, PLC-gamma1 inh 8.3, DDE Tn6 FP inh 9.7 and PLC-beta3 inh 4.3.
COc1cccc(N2CCN(CC(=O)NCc3ccc(Cl)cc3)CC2)c1 was read as proKLK7 act 0.2, Tn7 DDE FP -10.4, PLC-gamma1 inh 2.4, DDE Tn6 FP inh 1.8 and PLC-beta3 inh 1.1.
Screening O=C(N=Nc1c(O)[nH]c2c(Cl)cc(Cl)cc12)c1ccccc1O returned proKLK7 act 0.7, Tn7 DDE FP -3.6, PLC-gamma1 inh 0.1, DDE Tn6 FP inh -0.5 and PLC-beta3 inh 2.1.
Screening O=C(CSc1nnc(COc2ccccc2)n1-c1ccccc1)Nc1ccc(S(=O)(=O)Nc2nccs2)cc1 returned proKLK7 act 0.1, Tn7 DDE FP -3.0, PLC-gamma1 inh -0.9, DDE Tn6 FP inh 6.6 and PLC-beta3 inh 2.1.
`CCCCCN(C(=O)Cc1c(C)n(CCCCC)c2ccccc12)c1ccc(Oc2cccnc2)c(C)c1` gave proKLK7 act 0.6, Tn7 DDE FP 4.2, PLC-gamma1 inh -0.9, DDE Tn6 FP inh -6.9 and PLC-beta3 inh 1.1.
Screening Cc1cccc(NC(=O)c2ccc(C(=O)c3ccccc3)cc2)n1 returned proKLK7 act 0.1, Tn7 DDE FP 19.6*, PLC-gamma1 inh -3.7, DDE Tn6 FP inh -3.5, PLC-beta3 inh -9.3, CendR NRP1 mod 14.5, Tn7 DDE conf 5.1 and Tn7 DDE ctr -0.6.
`O=C1NC(=S)SC1=Cc1cccs1` gave proKLK7 act 0.4, Tn7 DDE FP 14.1*, PLC-gamma1 inh -0.6, DDE Tn6 FP inh 7.9, PLC-beta3 inh 1.4, CendR NRP1 mod -56.5, Tn7 DDE conf -6.5 and Tn7 DDE ctr -7.8.
For CCOC(=O)C(C)(C)Oc1cccc2c1S(=O)(=O)c1ccccc1-2 the results were proKLK7 act -0.6, Tn7 DDE FP 13.9*, PLC-gamma1 inh -7.9, DDE Tn6 FP inh -0.3, PLC-beta3 inh -13.2, CendR NRP1 mod -6.1, Tn7 DDE conf 2.1 and Tn7 DDE ctr 1.3.
For O=C(CCCOc1ccc(Cl)cc1)N1CCCCCC1 the results were proKLK7 act 0.0, Tn7 DDE FP 13.8*, PLC-gamma1 inh 1.0, DDE Tn6 FP inh 2.9, PLC-beta3 inh -3.2, CendR NRP1 mod 3.6, Tn7 DDE conf 8.3 and Tn7 DDE ctr 3.7.
